IDH1 mut inh – IDH1 R132H (human) inhibition. inhibition, % at 10 µM. O75874. IDH1 R132H reductase, diaphorase/resazurin fluorescence, 60 min. hit rate 0.18% among 70,000; in the data active = inhibition above about 34%; inconclusive = no clear call, values can overlap the other calls; inactive = below about 11%;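 note: 0% = DMSO and 100% = no enzyme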
Target sequence (O75874 whole entry R132H): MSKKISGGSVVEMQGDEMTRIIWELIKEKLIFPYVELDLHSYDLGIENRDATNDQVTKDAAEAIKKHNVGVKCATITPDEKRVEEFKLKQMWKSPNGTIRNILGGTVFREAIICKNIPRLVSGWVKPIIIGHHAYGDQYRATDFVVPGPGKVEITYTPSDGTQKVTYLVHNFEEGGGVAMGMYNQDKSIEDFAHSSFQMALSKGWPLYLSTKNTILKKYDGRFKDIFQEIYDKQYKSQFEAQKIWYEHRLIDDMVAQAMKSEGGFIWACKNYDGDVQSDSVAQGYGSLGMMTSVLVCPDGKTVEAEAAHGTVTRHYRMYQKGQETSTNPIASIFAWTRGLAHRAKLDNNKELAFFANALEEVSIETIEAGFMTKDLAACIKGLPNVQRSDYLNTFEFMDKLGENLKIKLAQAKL
Pf Dd2 inh – P. falciparum Dd2 growth inhibition; hit rate 2.3% among 94,000; SYBR Green, 72 h; hits give low values; activity change, % at 10 µM; in the data active = activity change below about -80%; inconclusive = no clear call, values can overlap the other calls
GASC1 inh – blocks human GASC-1 (KDM4C) demethylase activity; Q9H3R0; GST-KDM4C 2-372, H3K9me3 peptide, LANCE TR-FRET; inhibition, % at 12.5 µM; hit rate 0.15% among 96,000; AID 720574;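 active = mean replicate inhibition above about 25%, with at least 55% of replicates also reaching it, limit read from the data, passing the limit was not always enough; inconclusive = only one of those two conditions met; inactive = neither condition met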
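System – N-terminal GST-fused human GASC-1 (KDM4C) fragment, residues 2-372 · Input – enzyme final amount 10 nM · Technique – LANCE TR-FRET, Eu antibody, ULight-streptavidin, EDTA, ex 340 nm, em 618/671 nm · Medium – HEPES buffer, pH 7.5, plus ascorbate · Incubation – enzyme reaction 30 min, then detection 60 min, both room temperature · Reagent – H3K9me3 peptide with Fe(II)/2OG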
T cruzi growth-1 – inhibitors of T. cruzi proliferation | T. cruzi beta-gal in NIH3T3, GalScreen luminescence, 90 h | inhibition, % at 8.34 µM | hit rate 5.9% among 77,000;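 active = mean inhibition above about 93%, with at least 55% of replicates each passing it, limit read from the data, passing the limit was not always enough; inconclusive = only one of those two conditions holds; inactive = neither condition holds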
T cruzi growth-2 – Trypanosoma cruzi proliferation inhibition | hit rate 72% among 5,600 | T. cruzi beta-gal in NIH3T3, GalScreen luminescence, 90 h | inhibition, % at 8.35 µM | shares compounds with T cruzi growth-1;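 active = mean replicate inhibition above about 95% and at least 55% of replicates individually reaching it, limit read from the data; inconclusive = only one of the two criteria is met; inactive = neither criterion is met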
T cruzi growth-3 – blocks T. cruzi growth in NIH3T3 host cells; shares compounds with T cruzi growth-1; T. cruzi beta-gal in NIH3T3, GalScreen luminescence, 90 h; inhibition, % at 2.09 µM; hit rate 21% among 5,600;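 active = mean inhibition above about 95%, with at least 55% of replicates also reaching it, limit read from the data; inconclusive = meets just one of the two conditions; inactive = meets neither condition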;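 note: plate controls were neutral control median for no effect and positive control median for full effect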
NIH3T3 tox – kills mouse NIH/3T3 fibroblasts; shares compounds with T cruzi growth-1; NIH/3T3 viability, CellTiter-Glo ATP luminescence, 90 h; cytotoxicity (signal decrease), % at 8.35 µM; hit rate 14% among 5,600;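 active = mean signal decrease across replicates above about 35% based on untreated-well scatter, with enough replicates individually passing, limit read from the data; inconclusive = no rule stated though some were filed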;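 note: 0% = median of neutral control wells and 100% = median of positive control wells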
3T3 cytotox 2 – cytotoxicity in mouse NIH/3T3 fibroblasts; hit rate 56% among 5,600; NIH/3T3 viability, CellTiter-Glo ATP luminescence, 90 h; inhibition, % at 24.9 µM; shares compounds with T cruzi growth-1;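 active = mean loss of cell viability signal at or above a set limit, and enough replicates individually reaching it; inconclusive = meets only the mean limit or only the replicate share; inactive = meets neither condition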;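 note: 0% = median of neutral control wells and 100% = median of positive control wells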
* = called active by the depositor; ? = inconclusive; . = not tested or not shown; + = active, no number; ! = not active in a repeat. Compounds with a hit are over-represented: about 5.9% of the library has one in this group of screens.

SMILES	IDH1 mut inh	Pf Dd2 inh	GASC1 inh	T cruzi growth-1	T cruzi growth-2	T cruzi growth-3	NIH3T3 tox	3T3 cytotox 2
C[C@H](CO)N1C[C@H](C)[C@H](CN(C)Cc2ccccc2)Oc2ncc(-c3cccc(C(F)(F)F)c3)cc2C1=O	-1	-46	4	73	.	.	.	.
COc1cccc(-c2ccc([C@H]3[C@H]4CN(CC5CCOCC5)CCCCN4[C@H]3CO)cc2)c1	.	-15	.	104*	74	23	3	58*
C[C@H](CO)N1C[C@H](C)[C@@H](CN(C)C(=O)Nc2ccccc2F)Oc2cc(-c3cccc(C#N)c3)ccc2S1(=O)=O	.	-50	0	?	103*	51	41*	69*
CCC(=O)N1CC[C@@H]2[C@H]1c1cc(-c3cccc(OC)c3)ccc1N(C)[C@@H]2CO	.	2	0	105*	104*	108*	27	15
C[C@@H]1CCCCO[C@H](CN(C)C(=O)Nc2ccc3c(c2)OCO3)[C@@H](C)CN([C@H](C)CO)C(=O)c2cc(NS(=O)(=O)c3ccc(Cl)cc3)ccc2O1	.	-25	18	23	.	.	.	.
C[C@@H]1CCCCO[C@@H](CN(C)Cc2ccc3c(c2)OCO3)[C@@H](C)CN([C@H](C)CO)C(=O)c2cc(NC(=O)Nc3cccc4ccccc34)ccc2O1	.	31	-2	93	.	.	.	.
C[C@@H]1CN([C@H](C)CO)S(=O)(=O)c2ccc(-c3ccccc3)cc2O[C@H]1CN(C)Cc1ccncc1	.	-35	0	-22	.	.	.	.
C[C@H](CO)N1C[C@H](C)[C@H](CN(C)CC2CCCCC2)Oc2ccc(NC(=O)Cc3ccccc3)cc2C1=O	.	-3	2	46	.	.	.	.
CC(C)NC(=O)N(C)C[C@H]1OCCCC[C@@H](C)Oc2ccc(NC(=O)C3CCCCC3)cc2C(=O)N([C@H](C)CO)C[C@@H]1C	.	-5	1	99*!	-43	-41	1	10
O=C(C[C@@H]1CC[C@@H]2[C@H](COC[C@H](O)CN2C(=O)c2ccncc2)O1)NC1CCC1	.	-16	-2	108*	-16	-86	2	-15
C[C@@H]1CN([C@H](C)CO)C(=O)c2cc(NC(=O)Nc3cccc4ccccc34)ccc2O[C@H]1CN(C)Cc1ccc(-c2ccccc2)cc1	-1	8	1	112*	103*	91	9	-1
COc1ccc2c3c(n(C)c2c1)[C@H](CO)N(C(=O)C1CCC1)CC31CCN(C(=O)Nc2cccc(F)c2)CC1	.	-64	0	.	.	.	.	.
Cc1ccccc1S(=O)(=O)N1CCCCN2[C@@H](CO)[C@H](c3ccc(C#CCN(C)C)cc3)[C@@H]2C1	.	-49	2	67	.	.	.	.
COc1ccc(C#Cc2ccc3c(c2)O[C@@H](CN(C)S(=O)(=O)c2ccccc2F)[C@H](C)CN([C@H](C)CO)S3(=O)=O)cc1	0	-78	-4	.	.	.	.	.
C[C@@H]1CCCCO[C@H](CN(C)C(=O)c2ccncc2)[C@H](C)CN([C@@H](C)CO)C(=O)c2cc(NC(=O)CCC(F)(F)F)ccc2O1	1	1	8	43	.	.	.	.
Cc1ccc(S(=O)(=O)Nc2ccc3c(c2)C(=O)N([C@@H](C)CO)C[C@@H](C)[C@H](CN(C)C(=O)Nc2ccc(C(F)(F)F)cc2)OCCCC[C@@H](C)O3)cc1	-2	5	-1	100*	102*	113*	32	36*
C[C@H]1CN([C@@H](C)CO)C(=O)c2cccc(NC(=O)Nc3ccccc3)c2O[C@@H]1CN(C)Cc1ccc(Cl)c(Cl)c1	-2	-28	0	11	.	.	.	.
Cc1cccc(S(=O)(=O)N2CC[C@@H]3[C@H](CO)N(C)c4ccc(Br)cc4[C@@H]32)c1	.	24	0	?	111*	31	24	-2
C[C@@H]1CCCCO[C@H](CN(C)Cc2ccc(C(F)(F)F)cc2)[C@@H](C)CN([C@H](C)CO)C(=O)c2cc(NC(=O)Nc3cccc4ccccc34)ccc2O1	.	34	-5	?	107*	87	15	6
COc1ccc(NC(=O)N(C)C[C@@H]2Oc3c(NC(=O)C4CCOCC4)cccc3C(=O)N([C@@H](C)CO)C[C@@H]2C)cc1	-1	19	7	57	.	.	.	.
Cc1noc(C)c1S(=O)(=O)Nc1ccc2c(c1)C(=O)N([C@@H](C)CO)C[C@@H](C)[C@H](CN(C)CC1CCCCC1)OCCCC[C@@H](C)O2	.	-20	2	19	.	.	.	.
COc1ccc(NC(=O)Nc2ccc3c(c2)C(=O)N([C@@H](C)CO)C[C@@H](C)[C@@H](CN(C)C(=O)Nc2ccc(C(F)(F)F)cc2)OCCCC[C@@H](C)O3)cc1	.	-56	-2	?	101*	107*	8	3
COc1ccc(-c2ccc3c(c2)[C@@H]2[C@@H](CCN2C(=O)c2ccncc2)[C@@H](CO)N3C)cc1	.	0	1	98*	101*	84	9	15
C[C@H](CO)N1C[C@H](C)[C@H](CN(C)S(=O)(=O)c2ccccc2C#N)OCc2ccccc2-c2c(n(C)c3ccccc23)C1=O	.	-43	0	108*	?	59	16	46*
C[C@H](CO)N1C[C@H](C)[C@H](CN(C)S(=O)(=O)c2ccc(F)cc2)OCCCC[C@H](C)Oc2ccc(NS(=O)(=O)c3ccc(F)cc3)cc2C1=O	.	-45	1	119*	103*	91	8	-15
SMILES	IDH1 mut inh	Pf Dd2 inh	GASC1 inh	T cruzi growth-1	T cruzi growth-2	T cruzi growth-3	NIH3T3 tox	3T3 cytotox 2
Cc1noc(C)c1NC(=O)NCC[C@H]1CC[C@H](NC(=O)c2ccncc2)[C@@H](CO)O1	0	-10	1	-74	.	.	.	.
C[C@@H]1CN([C@H](C)CO)C(=O)c2cc(/C=C/c3ccccc3)cnc2O[C@@H]1CN(C)Cc1ccccc1	0	-19	0	84	.	.	.	.
C[C@@H]1CCCCO[C@H](CN(C)C(=O)C2CCCCC2)[C@@H](C)CN([C@H](C)CO)C(=O)c2cc(N(C)C)ccc2O1	0	-3	2	103*!	52	32	8	-9
O=C(C1CCOCC1)N1CC(=O)N2[C@H](CO)[C@@H](c3ccc(C#Cc4cccc(F)c4)cc3)[C@H]2C1	.	-10	2	.	.	.	.	.
C[C@H](CO)N1C[C@H](C)[C@@H](CN(C)C(=O)Nc2cccc3ccccc23)Oc2c(NC(=O)c3ccc(-c4nccs4)cc3)cccc2C1=O	3	-37	-1	-231	.	.	.	.
CC(C)NC(=O)N1CCCCN2[C@@H](CO)[C@@H](c3ccc(C#CC4CC4)cc3)[C@@H]2C1	.	10	2	107*	111*	65	10	49*
CC(C)C#Cc1ccc2c(c1)O[C@@H](CN(C)C(=O)c1ccccc1)[C@H](C)CN([C@@H](C)CO)S2(=O)=O	-1	-67	-1	92	.	.	.	.
C[C@H]1CN([C@@H](C)CO)S(=O)(=O)c2ccc(C#CC3CCCC3)cc2O[C@@H]1CN(C)C(=O)Cc1ccncc1	.	-29	-4	122*	105*	94	-1	101*
C[C@@H]1CCCCO[C@@H](CN(C)S(=O)(=O)c2ccc(Cl)cc2)[C@H](C)CN([C@H](C)CO)C(=O)c2cc(NC(=O)C3CCCCC3)ccc2O1	.	-86*	0	108*	111*	113*	-6	-9
COc1ccc(NC(=O)Nc2cccc3c2O[C@H](CN(C)Cc2ccc(-c4ccccc4)cc2)[C@H](C)CN([C@H](C)CO)C3=O)cc1	.	-29	-3	18	.	.	.	.
